Experiments:
[1] = Retention time under basic conditions using 20 mM Na2HPO4 (pH9.9)/MeOH (1:1) mobile phase by HPLC method; format: physicochemical; conditions: buffer, pH 9.9
In short: (§1)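 Reversed-phase HPLC at a flow rate of 0.7 mL/min, with a void volume of 2.46 min. Each retention time is the mean of three runs under that mobile-phase condition.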

[2] = Retention time under acidic conditions using H20/MeOH mobile phase containing 0.1% TFA (1:1) by HPLC method; format: physicochemical; in short: as §1
[3] = Retention time under neutral conditions using H20/MeOH (1:1) mobile phase by HPLC method; format: physicochemical; in short: as §1
[4] = biological target: Neuronal acetylcholine receptor subunit alpha-4 (Mus musculus, UniProt O70174); assay: Inhibition of [3H]nicotine binding to alpha4 nicotinic acetylcholine receptor in Mus musculus (mouse) M10 cells co-expressing beta2 nicotinic acetylcholine receptor subunits; format: cell-based
[5] = biological target: Neuronal acetylcholine receptor subunit alpha-3 (Homo sapiens, UniProt P32297); assay: Inhibition of [3H]nicotine binding to alpha3 nicotinic acetylcholine receptor in Homo sapiens (human) SH-SY5Y cells co-expressing beta2beta4alpha5 Nicotinic acetylcholine receptor subunits; format: cell-based
Musca domestica = assay: Toxicity against Musca domestica (house fly) dosed with compound through intra-thoracic injection pre-treated with 100 ug/g metabolic detoxification inhibitor O-propyl O-(2-propynyl)phenylphosphonate; format: functional
[6] = Toxicity in ip dosed Mus musculus (mouse); format: organism-based; conditions: in vivo
[7] = biological target: T1, Acetylcholine receptor subunit beta-like 2 (Drosophila melanogaster, UniProt P25162); assay: Inhibition of [3H]IMI binding to Drosophila melanogaster neuronal acetylcholine receptor
T1 sequence (P25162 whole entry): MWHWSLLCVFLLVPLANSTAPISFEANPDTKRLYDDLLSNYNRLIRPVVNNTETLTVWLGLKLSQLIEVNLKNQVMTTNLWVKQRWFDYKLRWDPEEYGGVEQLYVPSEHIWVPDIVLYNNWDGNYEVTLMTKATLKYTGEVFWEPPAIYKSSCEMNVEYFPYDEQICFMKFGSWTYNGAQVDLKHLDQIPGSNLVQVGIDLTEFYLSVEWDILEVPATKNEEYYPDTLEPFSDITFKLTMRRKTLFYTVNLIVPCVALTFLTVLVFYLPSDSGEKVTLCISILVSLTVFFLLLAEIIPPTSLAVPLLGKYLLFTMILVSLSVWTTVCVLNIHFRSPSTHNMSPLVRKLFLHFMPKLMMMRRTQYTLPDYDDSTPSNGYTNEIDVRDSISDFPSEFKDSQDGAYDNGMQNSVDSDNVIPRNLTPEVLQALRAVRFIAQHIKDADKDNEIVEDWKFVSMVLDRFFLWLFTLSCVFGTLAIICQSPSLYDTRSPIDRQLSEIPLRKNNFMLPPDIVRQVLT

[8] = biological target: Neuronal acetylcholine receptor subunit alpha-7 (Homo sapiens, UniProt P36544); assay: Inhibition of [125I]alpha-BGT binding to alpha7 nicotinic acetylcholine receptor in Homo sapiens (human) SH-SY5Y cells
[9] = biological target: Acetylcholine receptor subunit alpha (Homo sapiens, UniProt P02708+P07510+P11230+Q07001); assay: Inhibition of [125I]alpha-BGT binding to alpha1 nicotinic acetylcholine receptor in Homo sapiens (human) TE671 cells co-expressing gammaalpha1deltabeta1 nicotinic acetylcholine receptor subunits
[10] = biological target: Acetylcholine receptor subunit alpha (Homo sapiens) (UniProt P02708); assay: Inhibition of […] binding to alpha1 nicotinic acetylcholine receptor in Homo sapiens (human) TE671 cells co-expressing gammaalpha1deltabeta1 nicotinic acetylcholine receptor at >300 uM; format: cell-based; conditions: TE-671
Acetylcholine receptor subunit alpha (Homo sapiens), sequence (P02708 whole entry): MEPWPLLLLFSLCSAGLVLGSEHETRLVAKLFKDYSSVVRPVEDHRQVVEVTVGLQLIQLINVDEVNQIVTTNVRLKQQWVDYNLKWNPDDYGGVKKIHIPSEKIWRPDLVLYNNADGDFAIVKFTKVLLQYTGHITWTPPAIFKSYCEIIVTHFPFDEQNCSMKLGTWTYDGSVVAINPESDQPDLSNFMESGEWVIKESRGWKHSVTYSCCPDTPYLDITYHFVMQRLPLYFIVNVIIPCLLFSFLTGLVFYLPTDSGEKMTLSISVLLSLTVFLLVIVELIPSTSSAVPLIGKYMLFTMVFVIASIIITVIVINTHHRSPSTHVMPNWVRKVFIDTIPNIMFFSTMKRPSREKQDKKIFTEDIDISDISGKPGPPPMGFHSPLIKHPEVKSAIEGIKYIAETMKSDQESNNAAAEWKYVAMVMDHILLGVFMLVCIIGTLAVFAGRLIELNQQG

Neuronal acetylcholine receptor subunit alpha-3, sequence (P32297 whole entry): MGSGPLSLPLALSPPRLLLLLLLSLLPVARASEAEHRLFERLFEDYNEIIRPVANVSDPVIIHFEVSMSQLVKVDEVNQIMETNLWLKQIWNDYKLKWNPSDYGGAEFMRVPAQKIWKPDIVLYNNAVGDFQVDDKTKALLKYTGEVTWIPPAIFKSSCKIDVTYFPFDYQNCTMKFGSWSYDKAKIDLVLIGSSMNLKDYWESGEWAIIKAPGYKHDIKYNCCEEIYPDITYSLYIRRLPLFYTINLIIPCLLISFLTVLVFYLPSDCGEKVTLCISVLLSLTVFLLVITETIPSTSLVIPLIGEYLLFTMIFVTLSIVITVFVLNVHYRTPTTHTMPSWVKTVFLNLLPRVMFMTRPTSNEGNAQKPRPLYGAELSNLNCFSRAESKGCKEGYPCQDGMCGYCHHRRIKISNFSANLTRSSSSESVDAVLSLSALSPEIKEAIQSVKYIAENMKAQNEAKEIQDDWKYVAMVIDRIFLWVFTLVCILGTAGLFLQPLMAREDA
Neuronal acetylcholine receptor subunit alpha-4, sequence (O70174 whole entry): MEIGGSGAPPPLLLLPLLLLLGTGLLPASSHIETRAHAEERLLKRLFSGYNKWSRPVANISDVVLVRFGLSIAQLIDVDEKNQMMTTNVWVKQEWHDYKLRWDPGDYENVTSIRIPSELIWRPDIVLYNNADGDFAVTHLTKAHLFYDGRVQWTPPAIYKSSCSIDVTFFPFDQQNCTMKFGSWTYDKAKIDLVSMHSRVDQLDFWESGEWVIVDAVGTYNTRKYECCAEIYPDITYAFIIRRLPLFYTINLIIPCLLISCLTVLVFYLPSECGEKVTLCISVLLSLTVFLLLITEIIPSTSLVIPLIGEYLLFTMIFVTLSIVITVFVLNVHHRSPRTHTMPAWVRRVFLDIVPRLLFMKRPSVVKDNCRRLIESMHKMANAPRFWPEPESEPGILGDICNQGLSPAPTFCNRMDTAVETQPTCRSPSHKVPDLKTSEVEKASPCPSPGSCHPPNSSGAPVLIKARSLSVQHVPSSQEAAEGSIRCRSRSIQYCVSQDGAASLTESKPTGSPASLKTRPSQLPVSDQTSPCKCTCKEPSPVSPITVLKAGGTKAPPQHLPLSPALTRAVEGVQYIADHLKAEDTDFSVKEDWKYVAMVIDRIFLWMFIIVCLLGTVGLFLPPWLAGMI
Acetylcholine receptor subunit alpha, sequence (P02708 whole entry, one chain of several): as the sequence (P02708 whole entry) above
Neuronal acetylcholine receptor subunit alpha-7, sequence (P36544 whole entry): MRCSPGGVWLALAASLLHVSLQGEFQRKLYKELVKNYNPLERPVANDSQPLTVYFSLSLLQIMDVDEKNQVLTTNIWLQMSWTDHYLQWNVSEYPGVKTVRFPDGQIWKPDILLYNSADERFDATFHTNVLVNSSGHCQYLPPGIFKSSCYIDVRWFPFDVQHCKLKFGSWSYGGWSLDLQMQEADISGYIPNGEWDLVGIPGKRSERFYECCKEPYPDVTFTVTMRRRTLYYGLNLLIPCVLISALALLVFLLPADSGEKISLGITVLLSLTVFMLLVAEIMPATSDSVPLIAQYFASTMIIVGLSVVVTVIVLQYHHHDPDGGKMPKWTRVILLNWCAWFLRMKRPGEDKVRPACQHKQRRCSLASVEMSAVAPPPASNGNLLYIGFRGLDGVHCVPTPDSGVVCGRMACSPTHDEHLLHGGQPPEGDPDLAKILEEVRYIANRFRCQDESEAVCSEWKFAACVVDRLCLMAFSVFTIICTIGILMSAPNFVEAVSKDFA

Row | SMILES | Retention_time [1] | Retention_time [2] | Retention_time [3] | IC50 [4] | IC50 [5] | LD50 (Musca domestica) | LD50 [6] | IC50 [7] | IC50 [8] | IC50 [9] | inhibition [10]
1 | N=C1NCCN1Cc1ccc(Cl)nc1 [DESNITROIMIDACLOPRID] | 4.24 min | 2.8 min | 2.9 min | 8.2 nM | 14 nM | > 5 mg/kg | 6 mg/kg | 1530 nM | 9900 nM | 11000 nM | –
2 | N=c1sccn1Cc1ccc(Cl)nc1 | 4.21 min | 2.98 min | 3.02 min | 1.4 nM | – | > 5 mg/kg | 0.7 mg/kg | 185 nM | 4000 nM | 8000 nM | –
3 | Clc1ccc(C2CC3CCC2N3)cn1 (racemic) [EPIBATIDINE] | – | – | – | 0.037 nM | – | > 25 mg/kg | 0.06 mg/kg | 430 nM | 31 nM | 160 nM | –
4 | O=[N+]([O-])/C=C1/NCCCN1Cc1ccc(Cl)nc1 | – | – | – | 80 nM | 180 nM | 0.08 mg/kg | 10 mg/kg | 0.37 nM | 1000 nM | 81000 nM | –
5 | O=[N+]([O-])/N=C1\NCCN1Cc1ccc(Cl)nc1 [IMIDACLOPRID] | – | – | – | – | – | 0.02 mg/kg | – | – | – | – | 39%
6 | N#C/N=C1\SCCN1Cc1ccc(Cl)nc1 [THIACLOPRID] | 6.05 min | 6.07 min | 6.06 min | 860 nM | – | 0.03 mg/kg | 25 mg/kg | 2.7 nM | 100000 nM | 120000 nM | –
7 | CN1CCC[C@H]1c1cccnc1 [NICOTINE] | 11.23 min | 3.16 min | 3.18 min | – | – | > 50 mg/kg | 6 mg/kg | 4000 nM | – | 21000 nM | –
8 | N=C1SCCN1Cc1ccc(Cl)nc1 [DESCYANOTHIACLOPRID] | 4.23 min | 2.84 min | 3 min | 4.4 nM | – | > 5 mg/kg | 0.7 mg/kg | 200 nM | 6000 nM | 6000 nM | –
9 | O=[N+]([O-])NC1=NCCN1Cc1ccc(Cl)nc1 [IMIDACLOPRID] | 4.82 min | 4.87 min | 4.84 min | 2600 nM | 14000 nM | – | 40 mg/kg | 4.6 nM | 270000 nM | > 300000 nM | –
